From ChEMBL document CHEMBL5252546, “Salutaxel, a Conjugate of Docetaxel and a Muramyl Dipeptide (MDP) Analogue, Acts as Multifunctional Prodrug That Inhibits Tumor Growth and Metastasis” (J Med Chem, 2018)
Blank lines part the entries; values can stand above or below the molecule they belong to. The source made the active and inactive calls. The calls are words filed in the database; no cut-off is given here.

Experiments:
4T1 [1] = experiment: Antitumor activity against mouse 4T1 cells implanted in BALB/c mouse assessed as decrease in lung injury at 5.7 mg/kg,iv administrated once per week for 4 weeks by H and E staining based assay; assay type: functional, organism-based
Summary of the method: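 BALB/c mice bearing orthotopic mammary fat pad 4T1 tumors, dosed iv weekly for 4 weeks with saline vehicle as control. Lung sections stained with hematoxylin and eosin and examined by light microscopy at 40× for metastasis, inflammatory infiltration and alveolar wall thickening.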

[2] = Toxicity in BALB/c mouse xenografted with human A549/Taxol cells assessed as body weight loss at 5.7 mg/kg,iv administrated once per week for 3 weeks; assay type: organism-based, A549/TR; conditions: in vivo, 504 h
Summary of the method: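 Nude BALB/c nu/nu mice received subcutaneous human tumour cells into the right flank. Dosing started at mean tumour volume of 100–120 mm3, iv once weekly for 3 weeks; the taxane arm was an equimolar control. Body weight and overt side effects were monitored. Mean ± SEM, n = 8.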

[3] = Tmax in mouse tumor implanted with mouse 4T1 cells at 5.7 mg/kg,iv measured upto 72 hrs; assay type: ADME, organism-based, Neoplasm
[4] = Half life in female Beagle dog at 1 mg/kg,iv measured upto 24 hrs; assay type: ADME, organism-based, Canis lupus familiaris; conditions: in vivo
[5] = Half life in rat at 8 mg/kg,iv measured upto 24 hrs; assay type: ADME, organism-based; conditions: in vivo
4T1 [6] = experiment: Antitumor activity against mouse 4T1 cells xenografted with BALB/c mouse assessed as inhibition of tumor growth at 5 to 20 mg/kg,iv administrated once per week for 4 weeks; assay type: functional, organism-based; conditions: dose 5-20 mg/kg
Summary of the method: (§1)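 4T1 cells injected into the mammary fat pad of BALB/c mice; iv saline vehicle or 5, 10 or 20 mg/kg once weekly for 4 weeks; body weight, tumour volume, tumour weight, lung metastatic nodule count and metastasis score recorded; n = 10, mean ± SEM, ANOVA and Student's t test.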

KM12 = experiment: Antiproliferative activity against human KM12 cells assessed inhibition of cell growth incubated for 72 hrs by SRB assay; assay type: functional, cell-based; conditions: KM12, 72 h
[7] = Drug metabolism in rat plasma assessed as metabolite docetaxel formation at 4 mg/kg,iv measured after 24 hrs; assay type: ADME, organism-based; conditions: in vivo
Cytochrome P450 2D6 = Cytochrome P450 2D6 (Homo sapiens, UniProt P10635); experiment: Inhibition of CYP2D6 in human liver microsomes using probe substrate at 0.1 to 100 uM in presence of NADPH; assay type: ADME, Microsome; conditions: dose 0.1-100 µM
[8] = Tmax in male rat at 8 mg/kg,iv measured upto 24 hrs; assay type: ADME, organism-based; conditions: in vivo
[9] = Cmax in male rat at 8 mg/kg,iv measured upto 24 hrs; assay type: ADME, organism-based; design: time < 24 hrs, dose 8 mg/kg, route iv; conditions: in vivo
Summary of the method: (§2)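 Rats were given a single iv injection at 2, 4 or 8 mg/kg. Plasma parent drug and released docetaxel were followed over time. Cmax, Tmax, AUC, MRT, t1/2, CL and Vss were reported for males, females and all animals combined.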

[10] = Volume of distribution at steady state in female Beagle dog at 2 mg/kg,iv measured upto 24 hrs; assay type: ADME, organism-based, Canis lupus familiaris; conditions: in vivo, read-out: Vdss
MDA-MB-435 = experiment: Antiproliferative activity against human MDA-MB-435 cells assessed inhibition of cell growth incubated for 72 hrs by SRB assay; assay type: functional, cell-based; conditions: MDA-MB-435, 72 h
[11] = Toxicity in BALB/c mouse xenografted with human NCI-H1975 cells assessed as body weight loss at 10 mg/kg,iv administrated once per week for 3 weeks; assay type: organism-based; conditions: in vivo, 504 h
[12] = Cmax in rat at 4 mg/kg,iv measured upto 24 hrs; assay type: ADME, organism-based; design: dose 4 mg/kg, time < 24 hrs, route iv; conditions: in vivo; summary of the method: as §2
[13] = Cmax in female rat at 2 mg/kg,iv measured upto 24 hrs; assay type: ADME, organism-based; design: time < 24 hrs, dose 2 mg/kg, route iv; conditions: in vivo; summary of the method: as §2
[14] = Drug distribution in rat small intestine at 4 mg/kg,iv measured by 0.25 hrs; assay type: ADME, organism-based; conditions: in vivo
Summary of the method: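 Rats received 4 mg/kg iv. Parent drug and released docetaxel were assayed in tissues and plasma from the first sampling at 0.25 h to 24 h. The lower limit of quantitation was 200 ng/g.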

[15] = AUC (0-infinity) in female Beagle dog at 2 mg/kg,iv measured upto 24 hrs; assay type: ADME, organism-based, Canis lupus familiaris; design: time < 24 hrs, dose 2 mg/kg, route iv; conditions: in vivo
Summary of the method: (§3)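 Single iv dose: rats 2, 4 or 8 mg/kg by intravenous injection; Beagle dogs 1, 2 or 4 mg/kg by intravenous infusion. Plasma concentration–time data were analysed by sex and pooled. Reported parameters: Cmax, Tmax, AUC0−t, AUC0−∞, MRT0−∞, t1/2, CL, Vss, given as mean ± SD.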

[16] = Volume of distribution at steady state in male rat at 4 mg/kg,iv measured upto 24 hrs; assay type: ADME, organism-based; conditions: in vivo, read-out: Vdss
[17] = Clearance in male rat at 8 mg/kg,iv measured upto 24 hrs; assay type: ADME, organism-based; conditions: in vivo; summary of the method: as §2
4T1 [18] = experiment: Antitumor activity against mouse 4T1 cells implanted in BALB/c mouse assessed as decrease in serum IL-6 level at 5 mg/kg,iv administrated once per week for 4 weeks by ELISA; assay type: functional, organism-based
Summary of the method: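 4T1 fat-pad model in BALB/c mice, iv 5–20 mg/kg once weekly for 4 weeks, with vehicle and naive groups; serum MMP9, TIMP-1, IL-6 and S100A9 measured by mouse ELISA kits.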

[19] = AUC (0-infinity) in rat at 2 mg/kg,iv measured upto 24 hrs; assay type: ADME, organism-based; design: dose 2 mg/kg, time < 24 hrs, route iv; conditions: in vivo; summary of the method: as §3
[20] = Volume of distribution at steady state in female rat at 4 mg/kg,iv measured upto 24 hrs; assay type: ADME, organism-based; conditions: in vivo, read-out: Vdss
[21] = AUC (0-t) in female rat at 4 mg/kg,iv measured upto 24 hrs; assay type: ADME, organism-based; design: time < 24 hrs, dose 4 mg/kg, route iv; conditions: in vivo; summary of the method: as §3
4T1 [22] = experiment: Antitumor activity against mouse 4T1 cells xenografted with BALB/c mouse assessed as inhibition of tumor growth at 5 mg/kg,iv administrated once per week for 4 weeks; assay type: functional; conditions: 4T1, 672 h; summary of the method: as §1
[23] = AUC (0-infinity) in male rat at 8 mg/kg,iv measured upto 24 hrs; assay type: ADME, organism-based; design: dose 8 mg/kg, time < 24 hrs, route iv; conditions: in vivo; summary of the method: as §3
[24] = Drug metabolism in human hepatocytes assessed as docetaxel metabolite formation at 20 uM incubated for 180 mins; assay type: ADME, cell-based, Hepatocyte; conditions: 3 h
[25] = Stability in human plasma assessed as compound remaining at 40 uM incubated for 6 hrs; assay type: ADME, cell-free
[26] = Volume of distribution at steady state in male Beagle dog at 1 mg/kg,iv measured upto 24 hrs; assay type: ADME, organism-based, Canis lupus familiaris; conditions: in vivo, read-out: Vdss
[27] = Prodrug conversion in mouse tumor implanted with mouse 4T1 cells assessed as Cmax of docetaxel at 4 mg/kg,iv measured upto 72 hrs; assay type: ADME, organism-based, Neoplasm; design: time < 72 hrs, dose 4 mg/kg, route iv; conditions: in vivo
[28] = Clearance in male rat at 2 mg/kg,iv measured upto 24 hrs; assay type: ADME, organism-based; conditions: in vivo; summary of the method: as §2
[29] = Prodrug conversion in mouse plasma implanted with mouse 4T1 cells assessed as Cmax of docetaxel at 4 mg/kg,iv measured upto 72 hrs; assay type: ADME, organism-based; design: dose 4 mg/kg, time < 72 hrs, route iv; conditions: in vivo
[30] = Toxicity in Beagle dog assessed as decrease in blood pressure at 1 to 4 mg/kg,iv; assay type: organism-based, Canis lupus familiaris; conditions: in vivo, dose 1-4 mg/kg
4T1 [31] = experiment: Antitumor activity against mouse 4T1 cells implanted in BALB/c mouse assessed as decrease in tumor MMP9 expression level at 5 to 20 mg/kg,iv administrated once per week for 4 weeks by western blot assay; assay type: functional, organism-based; conditions: dose 5-20 mg/kg
Summary of the method: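 4T1 fat-pad model in BALB/c mice, iv once weekly for 4 weeks; MMP9, MMP2 and NOD1 in spleen, lung and tumour by western blot, β-actin loading control; bands averaged over five mice per group, representative of two independent experiments.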

Cytochrome P450 2D6, sequence (P10635 whole entry): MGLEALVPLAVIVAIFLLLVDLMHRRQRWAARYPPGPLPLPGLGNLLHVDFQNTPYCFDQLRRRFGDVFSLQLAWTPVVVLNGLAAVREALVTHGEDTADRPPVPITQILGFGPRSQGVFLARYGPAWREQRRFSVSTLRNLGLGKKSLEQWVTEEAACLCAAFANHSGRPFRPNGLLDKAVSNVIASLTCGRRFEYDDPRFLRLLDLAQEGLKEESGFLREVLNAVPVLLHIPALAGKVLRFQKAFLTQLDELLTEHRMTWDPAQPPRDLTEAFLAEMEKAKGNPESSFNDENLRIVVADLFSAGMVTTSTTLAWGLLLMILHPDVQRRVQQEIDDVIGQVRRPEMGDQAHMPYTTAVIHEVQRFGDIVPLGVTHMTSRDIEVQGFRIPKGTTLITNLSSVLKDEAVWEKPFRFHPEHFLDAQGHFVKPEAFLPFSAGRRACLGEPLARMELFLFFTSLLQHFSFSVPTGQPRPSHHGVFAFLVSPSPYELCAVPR

Tmax [3]: 30 min
SMILES: CC(=O)O[C@@]12CO[C@@H]1C[C@H](O)[C@@]1(C)C(=O)[C@H](O)C3=C(C)[C@@H](OC(=O)[C@H](O)[C@@H](NC(=O)OC(C)(C)C)c4ccccc4)C[C@@](O)([C@@H](OC(=O)c4ccccc4)[C@H]21)C3(C)C [DOCETAXEL ANHYDROUS]
Activity (4T1 [1]): Active
Activity [2]: Non-Toxic

SMILES: CC(=O)O[C@@]12CO[C@@H]1C[C@H](O)[C@@]1(C)C(=O)[C@H](O)C3=C(C)[C@@H](OC(=O)[C@H](OC(=O)CCC(=O)NCCCC[C@H](NC(=O)CC[C@@H](NC(=O)[C@H](C)NC(=O)/C=C/c4ccc(F)cc4Cl)C(N)=O)C(=O)O)[C@@H](NC(=O)OC(C)(C)C)c4ccccc4)C[C@@](O)([C@@H](OC(=O)c4ccccc4)[C@H]21)C3(C)C
half-life [4]: 29 min
half-life [5]: 18.3 min
inhibition (4T1 [6]): Dose-Dependent Effect
IC50 (KM12): 0.0163 µM
Drug metabolism [7]: Metabolite_Detected
inhibition (INH) (Cytochrome P450 2D6): Not Active
Tmax [8]: 4.98 min
Cmax [9]: 61900 ng/mL
Vd [10]: 0.077 L/kg
IC50 (MDA-MB-435): 0.0163 µM
Activity [11]: Non-Toxic
Cmax [12]: 34200 ng/mL
Cmax [13]: 14600 ng/mL
Drug uptake [14]: Active
AUC(0-inf) [15]: 7020 ng·h/mL
Vd [16]: 0.073 L/kg
clearance [17]: 2.55 mL/min/kg
Activity (4T1 [18]): Active
AUC(0-inf) [19]: 5230 ng·h/mL
Vd [20]: 0.08 L/kg
AUC(0-t) at 24 h [21]: 13000 ng·h/mL
inhibition in vivo at 5 mg/kg (4T1 [22]): 12%
AUC(0-inf) [23]: 52800 ng·h/mL
Drug metabolism [24]: Metabolite_Detected
Stability [25]: Stable
Vd [26]: 0.134 L/kg
Cmax [27]: 2.39 µM
clearance [28]: 5.58 mL/min/kg
Cmax [29]: 43.3 µM
Activity [30]: Toxic
Activity (4T1 [31]): inactive
